Experimental data from different studies.
Lines come from different studies, so protocols differ.
Target: cAMP-dependent protein kinase catalytic subunit beta (PRKACB, Homo sapiens, UniProt P22694)

O=C(NCCCC1CCCCC1)c1ccc(CNC(=O)c2cnn(-c3ccccc3)c2C(F)(F)F)cc1 gave a remaining binding of 100% (cell-free assay; competition with immobilised ligand; 0.1 µM).
With FC(F)(F)Oc1cccc(-c2cnc3ccc(-c4ccncc4)nn23)c1 the remaining binding was 98% (cell-free assay; competition with immobilised ligand; 5 µM).
O=C(c1ccc(Nc2ncc(Cl)c(-c3cc4ccccc4s3)n2)cc1)N1CCC(N2CCCC2)CC1 has a remaining binding of 98% (binding; competition with immobilised ligand; 1 µM).
The remaining binding of O=C(O)c1cc(-c2ccc(C3CCNCC3)cc2)c2ccc(-c3ccc(C(F)(F)F)cc3)cc2c1 is reported as 100% (cell-free assay; competition with immobilised ligand; 1 µM).
For CNC(=O)[C@@H]1CC[C@@H](n2c(-c3ccc4cnccc4c3)nc3ccc(C(=O)NCc4cccc(C(N)=O)c4)cc32)C1, the remaining binding was 100% (binding; competition with immobilised ligand; 1 µM).
With CN(C)CC#Cc1ccc(OCCCc2sc(N3CCc4cccc(C(=O)Nc5nc6ccccc6s5)c4C3)nc2C(=O)O)c(F)c1 the remaining binding was 100% (cell-free assay; competition with immobilised ligand; 1 µM).
Cc1cnn2ncc(-c3ccnc(N(C)C)n3)c2c1 has a remaining binding of 96% (binding; competition with immobilised ligand; 1 µM).
COc1ccc2c(O[C@@H]3C[C@H]4C(=O)N[C@]5(C(=O)O)CC5/C=C\CCCCC[C@H](NC(=O)OC5CCCC5)C(=O)N4C3)cc(-c3csc(NC(=O)C(C)C)n3)nc2c1C (stereo partly drawn) gave a remaining binding of 100% (cell-free assay; competition with immobilised ligand; 1 µM).
With O=C(c1ccc(Nc2ncc(Cl)c(-c3ccc(Cl)s3)n2)cc1)N1CCC(N2CCCC2)CC1 the remaining binding was 100% (binding; competition with immobilised ligand; 1 µM).
c1cnn2ncc(-c3ccnc(N4CCC45COC5)n3)c2c1 has a remaining binding of 92% (binding; competition with immobilised ligand; 1 µM).
The remaining binding of Cc1cnc(Nc2ccc(C(=O)N3CCC(N4CCCC4)CC3)cc2)nc1-c1cc2ccccc2s1 is reported as 85% (binding; competition with immobilised ligand; 1 µM).
CN(c1nccc(-c2cnn3ncccc23)n1)C1CC1 gave a remaining binding of 99% (binding; 1 µM).
The remaining binding of Nc1ncc2c(n1)-c1c([nH]c3ccc(C#CC4CC4)cc13)CCCC2 is reported as 86% (binding; competition with immobilised ligand; 1 µM).
With COc1cnc(Nc2cccc(S(N)(=O)=O)c2)nc1N1CCN(c2ccccc2)C(=O)C1 the remaining binding was 99% (binding; competition with immobilised ligand; 1 µM).
C[C@H]1CCN(c2nccc(-c3cnn4ncccc34)n2)C1 has a remaining binding of 99% (binding; competition with immobilised ligand; 1 µM).
O=C(Nc1c[nH]nc1C(=O)NC1CCNCC1)c1cc(F)cc(F)c1 has a remaining binding of 100% (binding; competition with immobilised ligand; 1 µM).
The remaining binding of CS(=O)(=O)N1CCCC(NC(=O)[C@H](CCC2CCCCC2)NC(=O)c2ccc(CNc3ncnc4c3nnn4-c3ccccc3)cc2)C1 (stereo partly drawn) is reported as 92% (cell-free assay; competition with immobilised ligand; 0.1 µM).
For C[C@@H](c1ccc(-n2cnc3c(N)ncnc32)cc1)N1CCc2nn(C)c(Cc3ccccc3)c2C1=O, the remaining binding was 100% (binding; competition with immobilised ligand; 0.1 µM).
Cc1nc(Cc2cccc(C(F)(F)F)c2)sc1-c1ccc(C(N)=O)nc1 has a remaining binding of 92% (cell-free assay; competition with immobilised ligand; 1 µM).
CC1CCCN1c1nccc(-c2cnn3ncccc23)n1 (stereo not drawn) has a remaining binding of 89% (binding; competition with immobilised ligand; 1 µM).
With CCN1CCN(Cc2ccc(C(=O)Nc3ccc(C)c(Oc4ccc5c(c4)CC(=O)N5)c3)cc2C(F)(F)F)CC1 the remaining binding was 80% (binding; competition with immobilised ligand; 1 µM).
